Published values pooled from the literature.
Protocols differ between the studies behind these lines.
HTR1D: 5-hydroxytryptamine receptor 1D (HTR1D, Homo sapiens, UniProt P28221)
Dipeptidyl peptidase 8: Dipeptidyl peptidase 8 (Homo sapiens, UniProt Q6V1X1)
ALOX5: Polyunsaturated fatty acid 5-lipoxygenase (ALOX5, Homo sapiens, UniProt P09917)

| SMILES | target | assay | conditions | quantity | result |
| --- | --- | --- | --- | --- | --- |
| O=C(CCCN1CCN(c2ccccc2)CC1)c1ccc(F)cc1 | HTR1D | ligand displacement, radioligand | – | Ki | 0.169 µM |
| OC(c1ccc(F)cc1)C(F)(F)CCN1CCC(O)(c2ccc(Cl)cc2)CC1 (racemic) | HTR1D | cell-free assay, radioligand | – | Ki | 4.88 µM |
| CC(C)S[C@@H]1O[C@H](CO)[C@H](O)[C@H](O)[C@H]1O | Beta-galactosidase (lacZ, Escherichia coli K-12, UniProt P00722) | enzyme activity, inhibitor, fluorescence | – | Ki | 36 µM |
| CC(C)[C@H](NC(=O)[C@H](CCCNC(=N)N)NC(=O)N[C@@H](Cc1ccccc1)C(=O)O)C(=O)N[C@H](C=O)CCCNC(=N)N | Transmembrane protease serine 2 (TMPRSS2, Homo sapiens, UniProt O15393) | enzyme activity, inhibitor, fluorescence | pH 8 | IC50 | 0.38 µM |
| COc1ccc(C(=O)CCN2CCN(c3ccccc3F)CC2)cc1 | HTR1D | ligand displacement, radioligand | – | Ki | 0.185 µM |
| CC(C)C[C@@H]1C(=O)N[C@H]([C@@H](C)O)C(=O)N[C@H](C)[C@@H](C)C(=O)O[C@@H](Cc2ccccc2)C(=O)N(C)[C@@H](C(C)C)C(=O)N2CCC[C@H]2C(=O)N(C)[C@H](Cc2ccccc2)C2=N[C@@H](CS2)C(=O)N[C@H](C)C2=N[C@@H](CS2)C(=O)N1C | Dipeptidyl peptidase 8 | enzyme activity, inhibitor | – | IC50 | 16.6 µM |
| CCCCCc1cc(O)c2c(c1)OC(C)(CCC=C(C)C)C=C2 (stereo not shown) | ALOX5 | enzyme activity, inhibitor | – | IC50 | 1.6 µM |
| C[C@H](N)Cn1ncc2ccc3c(c21)CCCO3 | HTR1D | ligand displacement, radioligand | – | Ki | 6.9 µM |
| CC(C)Cc1ccc([C@H](C)C(=O)O)cc1 | Histone acetyltransferase KAT2B (KAT2B, Homo sapiens, UniProt Q92831) | enzyme activity, inhibitor, mobility shift | – | IC50 | ~6000 µM |
| C[C@H](NC(=O)[C@@H](CCC(=O)O)NC(=O)CN1CCN(CC(=O)O)CCN(CC(=O)O)CCN(CC(=O)O)CC1)C(=O)N[C@@H](Cc1ccc(O)cc1)C(=O)NCC(=O)N[C@@H](Cc1c[nH]c2ccccc12)C(=O)N[C@H](C(=O)N[C@@H](CC(=O)O)C(=O)N[C@@H](Cc1cccc2ccccc12)C(N)=O)c1ccccc1 | Gastrin/cholecystokinin type B receptor (Rattus norvegicus, UniProt P30553) | ligand displacement, radioligand | – | IC50 | 0.0568 µM |
| COc1cc(Nc2ncc(F)c(Nc3ccc4c(n3)NC(=O)C(C)(C)O4)n2)cc(OC)c1OC | ALOX5 | enzyme activity, inhibitor | – | IC50 | 5.01 µM |
| COC[C@H]1OC(=O)c2coc3c2[C@@]1(C)C1=C(C3=O)[C@@H]2CCC(=O)[C@@]2(C)C[C@H]1OC(C)=O | TGF-beta receptor type-2 (TGFBR2, Homo sapiens, UniProt P37173) | cell-free assay, competition with immobilised ligand | – | Kd | > 10 µM |
| COc1ccc(C(=O)CCN2CCN(c3ccccc3OC)CC2)cc1 | HTR1D | ligand displacement, radioligand | – | Ki | 0.062 µM |
| CC[C@H]1NC(=O)[C@@H]2CSC(=N2)[C@H](Cc2ccccc2)N(C)C(=O)[C@@H]2CCCN2C(=O)[C@H](C(C)C)N(C)C(=O)[C@H](Cc2ccccc2)OC(=O)[C@H](C)[C@@H](C)NC(=O)[C@@H]([C@@H](C)O)NC(=O)[C@@H](CC(C)C)N(C)C(=O)[C@@H]2CSC1=N2 | Dipeptidyl peptidase 8 | enzyme activity, inhibitor | – | IC50 | 6.41 µM |
| C[C@@]1(F)[C@H](O)[C@@H](COP(=O)(O)OP(=O)(O)OP(=O)(O)O)O[C@H]1n1ccc(=O)[nH]c1=O | DNA polymerase subunit gamma-1 (POLG, Homo sapiens, UniProt P54098) | enzyme activity, inhibitor | – | IC50 | > 100 µM |
| Fc1ccc2onc(C3CCNCC3)c2c1 | Sodium-dependent serotonin transporter (Slc6a4, Rattus norvegicus, UniProt P31652) | ligand displacement, radioligand | – | Ki | > 10 µM |
